The list is not random: actives were taken first. Their share in the collection is about 1.5%.
EBI2 block: blocks human EBI2 receptor beta-arrestin signaling. EBI2 beta-arrestin recruitment, luminescence, 7a,25-OHC stimulated. inhibition, % at 5 µM. 360,000 compounds, 0.81% hits; in the data active = inhibition above about 38%;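 also: enzyme fragment complementation signal reports receptor beta-arrestin coupling in cells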
APJ ag: activates the human apelin receptor APJ | P35414 | activation, % at 20 µM | AID 2520 | 330,000 compounds, 0.11% hits | CHO-K1 APJ PathHunter beta-arrestin, luminescence; 0% DMSO wells, 100% apelin;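 active = activation more than six SD over the plate average, tested at 20 µM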
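Incubation: overnight seeding, 90 min compound at 25 °C, 1 h detection; test system: PathHunter CHO-K1 APJ (AGTRL-1) beta-arrestin reporter cells; amount: 1000 cells/well; doses: one dose, 20 µM compound, 1% DMSO; measured by: beta-gal luminescence; measure: agonist-driven arrestin binding to APJ; benchmarks: negative DMSO alone, positive Apelin-13 at 10 nM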
CCR6 antagonist: blocks CCL20-driven beta-arrestin recruitment at human CCR6; P51684; CHO-K1 CCR6 PathHunter beta-arrestin, luminescence, CCL20-stimulated; inhibition, % at 20 µM; 340,000 compounds, 0.49% hits;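 active = compounds whose inhibition of the agonist-driven luminescence signal at 20 µM reaches about 50%, limit read from the data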;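 also: cells stimulated with CCL20 at 14 nM final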
Target sequence (P51684 whole entry, looked up): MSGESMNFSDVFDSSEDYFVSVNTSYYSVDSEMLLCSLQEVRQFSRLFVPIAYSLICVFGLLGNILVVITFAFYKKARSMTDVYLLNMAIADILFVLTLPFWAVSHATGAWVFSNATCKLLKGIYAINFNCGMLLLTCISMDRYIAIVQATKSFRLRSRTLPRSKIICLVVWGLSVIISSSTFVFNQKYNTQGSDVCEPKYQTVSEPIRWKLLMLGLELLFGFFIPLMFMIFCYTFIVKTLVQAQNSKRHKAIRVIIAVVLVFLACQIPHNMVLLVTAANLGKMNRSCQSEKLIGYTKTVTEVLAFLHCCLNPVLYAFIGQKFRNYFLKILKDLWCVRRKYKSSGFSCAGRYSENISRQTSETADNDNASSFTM
APJ antag: antagonists of human APJ apelin receptor; P35414; 330,000 compounds, 0.32% hits; AID 2521; CHO-K1 APJ beta-arrestin complementation, luminescence; inhibition, % at 20 µM;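 active = inhibition above about 40% at 20 µM, limit read from the data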;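 also: cells challenged with 10 nM apelin-13 agonist together with compound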
hiPSC survival: enhancers of human iPSC single-cell survival | survival enhancement, % at 20 µM | 360,000 compounds, 0.044% hits | hiPSC single-cell survival, ATPlite luminescence; 100% = ROCK inhibitor wells, 0% = DMSO; in the data active = survival enhancement above about 18%;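 also: cells exposed to compounds for 16 hours before the ATP read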
CXCR6 block: blocks human CXCR6 beta-arrestin recruitment; O00574; 360,000 compounds, 0.36% hits; AID 602244; inhibition, % at 20 µM; CHO-K1 PathHunter CXCR6 beta-arrestin, luminescence; in the data active = inhibition above about 34%, passing the limit was not always enough;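 also: antagonist mode with CXCL16 agonist at 10 nM final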
Target sequence (O00574 whole entry, looked up): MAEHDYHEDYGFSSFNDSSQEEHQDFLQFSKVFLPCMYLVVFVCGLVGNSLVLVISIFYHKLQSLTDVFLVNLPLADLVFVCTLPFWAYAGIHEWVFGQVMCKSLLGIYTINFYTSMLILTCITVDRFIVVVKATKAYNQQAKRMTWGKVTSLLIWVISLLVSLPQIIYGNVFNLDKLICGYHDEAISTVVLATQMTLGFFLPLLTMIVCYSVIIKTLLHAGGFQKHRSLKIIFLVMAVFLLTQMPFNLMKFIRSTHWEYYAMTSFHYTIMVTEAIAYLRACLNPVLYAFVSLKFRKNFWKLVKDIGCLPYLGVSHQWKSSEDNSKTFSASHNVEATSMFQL
Large screens that a line does not name were inactive.

CCOc1cc(CNCc2ccncc2)cc(Br)c1OCc1ccc(F)cc1	EBI2 block 59
O=C1C(Cl)=C(N2CCCCC2)C(=O)C(Cl)=C1c1cnc(N2CCCCC2)s1	CCR6 antagonist 70
CN1/C(=C/C=C/c2n(C)c3cc([N+](=O)[O-])c([N+](=O)[O-])cc3[n+]2C)C(C)(C)c2ccccc21	CXCR6 block 48 (no result: APJ ag, CCR6 antagonist, APJ antag)
O=CC(=O)c1ccccc1	CCR6 antagonist 76
CC(=O)c1cnc(N(C)C)s1	none
COc1ccc(C(=O)NC(=S)Nc2ccccc2N2CCCCC2)cc1[N+](=O)[O-]	CCR6 antagonist 72
CC(C)(C)NC(=O)Cn1nnc(-c2ccccc2NC(=O)c2cnccn2)n1	hiPSC survival 22
Cc1nn(Cc2c(F)c(F)c(F)c(F)c2F)c(C)c1NC(=O)c1ccc(COc2cc(Cl)ccc2Cl)cc1	EBI2 block 51
C=CC[C@H](CC(=O)NCCO)C(=O)NCCOC(=O)[C@@H](CC=C)CC(=O)OC(C)(C)C	none
CCN(C(=O)COc1ccc(F)cc1Br)c1c(N)n(Cc2ccccc2)c(=O)[nH]c1=O	none
CCOC(=O)/C(=C/c1ccc(N2CCC(c3ccccc3)=N2)cc1)C(C)=O	EBI2 block 49 (no result: APJ ag, APJ antag)
C[C@@H](NC(=O)c1ncn(Cc2ccccc2)c1C(=O)N[C@H](C)c1ccccc1)c1ccccc1	EBI2 block 48
N#Cc1ccc(CN2CCN(C(=O)CNS(=O)(=O)c3ccc4c(c3)OCCCO4)CC2)cc1	none
CN(Cc1ccccc1)C(=O)CN1CCN(S(=O)(=O)c2ccccc2F)CC1	hiPSC survival 26 (no result: APJ ag, CCR6 antagonist, APJ antag)
CN(C)C(CNc1ccc(C(F)(F)F)cn1)c1ccccc1 (stereo not drawn)	CCR6 antagonist 63
Cn1c(SCC(=O)Nc2ccccc2Oc2ccccc2)nnc1C1CC1	none
C/C(CCC12CC3CC(CC(C3)C1)C2)=N\NC(N)=S	CCR6 antagonist 57
CCN1/C(=C/c2cc[n+](C)cc2)C=Cc2cc(C)ccc21	CCR6 antagonist 57 (no result: APJ ag, APJ antag)
Cc1cccc(NC(=O)c2cc3c(=O)n4ccccc4nc3n(CC(C)C)c2=N)c1	none
COc1cc(/C=C(\C#N)c2nc3ccc(C)cc3[nH]2)cc([N+](=O)[O-])c1O	CCR6 antagonist 51 (no result: APJ ag, APJ antag)
O=C(C(c1ccccc1)N1CCOCC1)N1CCOCC1 (stereo not drawn)	none
O=C1Nc2ccccc2/C1=C\C(=O)c1ccccc1	EBI2 block 61
Clc1ccc(Oc2ncnc3oc(-c4ccccc4)cc23)cc1	none
Cc1ccsc1C=Nc1ccc(O)cc1	EBI2 block 45
CCOC(=O)c1c(N2C(=O)C=CC2=O)sc(C)c1C	CXCR6 block 61 (no result: CCR6 antagonist)
CC1CCCN(C(=O)CCNC(=O)Cn2cnc3ccccc3c2=O)C1 (stereo not drawn)	none
CSc1nc2c(=S)[nH]c(=S)[nH]c2s1	none (no result: APJ ag, CCR6 antagonist, APJ antag)
O=C(c1ccc(-c2ccccc2)cc1)N1CCCC1	none
CSc1nc(Cl)c(Br)c(Nc2c[nH]c(=O)[nH]c2=O)n1	none (no result: APJ ag, APJ antag)
CS(=O)(=O)N(Cc1cc2ccccc2[nH]c1=O)C1CCCCC1	hiPSC survival 27
CCc1c(N)nc(N)nc1Nc1ccccc1C	none (no result: APJ ag, APJ antag)
O=C1C=CC(=O)N1c1ccc(O)cc1	CCR6 antagonist 81
Cc1ccccc1OCC(=O)Nc1ccc(N2CCN(C)CC2)c(Cl)c1	none
COc1ccc(C2CC(c3ccc(Br)cc3)=NN2C(=S)Nc2ccccc2)cc1 (stereo not drawn)	none
CC1CCCCC12NC(=O)N(CC(=O)NCCc1ccc(F)cc1)C2=O (stereo not drawn)	none
COc1ccc(CCNC(=O)c2ccc(NC(=O)CC3SC(N4CCCCC4)=NC3=O)cc2)cc1 (stereo not drawn)	none (no result: APJ ag, APJ antag)
O=C(CS(=O)(=O)Cc1ccccc1)NCc1ccc2c(c1)OCO2	CCR6 antagonist 52
Cc1cc(C)c2cccc(NC(=S)NC(=O)c3ccccc3)c2n1	CCR6 antagonist 69
NC(=O)c1cc(-c2ccccc2)sc1NC(=O)Cc1ccc(S(=O)(=O)N2CCOCC2)s1	EBI2 block 50
CC1(C(=O)NCc2ccccc2)CCC(=O)N1CCOc1ccccc1 (stereo not drawn)	none (no result: APJ ag, CCR6 antagonist, APJ antag)
CCCCOc1cccc(C(=O)NC(=S)Nc2cccc(C(F)(F)F)c2)c1	CCR6 antagonist 51
O=C(NC(=S)Nc1cccnc1)c1cccc(Br)c1	CCR6 antagonist 58
CN(CCOc1ccc(Cl)cc1)C(=O)c1cccc(S(=O)(=O)N2CCN(c3ccc(F)cc3)CC2)c1	EBI2 block 56 (no result: APJ ag, APJ antag)
Cc1ccc(Nc2c(-c3ccccn3)nc3cccc(C)n23)cc1	CCR6 antagonist 64, CXCR6 block 42
CC1CCCCN1S(=O)(=O)c1cccc2cccnc12 (stereo not drawn)	none
C#CCOc1ccc2c3c(c(=O)oc2c1)CCCC3	none
O=C(CCCNC(=O)c1ccc(Cl)cc1)Nc1nccs1	none
CCOc1ccc(/C=C2/SC(=O)NC2=S)cc1	none
O=C(NCCO)c1nc(C(=O)c2ccc(Cl)cc2)c2ccccc2n1	none
N=c1c(C(=O)NCc2ccc(F)cc2)cc2c(=O)n3ccccc3nc2n1Cc1ccco1	APJ antag 49
CC1CC(C)CN(C(=O)C2CCN(S(=O)(=O)c3c(Cl)cccc3Cl)CC2)C1 (stereo not drawn)	none
O=C(N/N=C/c1cc([N+](=O)[O-])ccc1O)C1CC1	EBI2 block 62
Cc1ccc(N(C(=O)c2snc(C(N)=O)c2N)C(CC(C)C)C(=O)NC2CCCC2)cc1 (stereo not drawn)	none
CCCC(=O)NC1=C(Cl)C(=O)c2ccccc2C1=O	CCR6 antagonist 107, CXCR6 block 99 (no result: APJ ag, APJ antag)
CC(C)(C)C1=CC(=Nc2ccccc2N)C=C(C(C)(C)C)C1=O	CCR6 antagonist 67
CC1c2ccccc2-c2ccccc2N1C (stereo not drawn)	none (no result: APJ ag, APJ antag)
N#C/C(=C(/O)CCl)c1nc2ccccc2[nH]1	APJ antag 53
Cc1ccc(S(=O)(=O)N2CCN(C(=O)CCOc3cc(C)ccc3C)CC2)cc1	none
Cc1ccc(C(CCN(Cc2ccccc2)C(=O)c2ccco2)c2ccco2)cc1 (stereo not drawn)	CCR6 antagonist 52
Cc1ccc(C(=O)N[C@H](C(=O)NC2CCCCCCC2)C(C)C)cc1	none
O=C(NC(=S)Nc1cc(Cl)ccc1O)c1cccc(Br)c1	CCR6 antagonist 59
COc1cc(NC(=O)c2c(F)c(F)c(OC)c(F)c2F)ccc1NC(=O)c1cccs1	none
